Compounds with a hit are over-represented: about 2.6% of the library has one in this group of screens.
PAD4 FP inh = PAD4 (human) enzyme inhibition; recombinant PAD4, RCA probe fluorescence polarization; inhibition, % at 6.36 µM; 330,000 compounds, 0.41% hits; AID 485272;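 active = percent inhibition above a cutoff equal to the mean of all tested compounds plus 3 SD, cut at about 15% in these data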;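 also: 0% = PAD4 with RCA probe and DMSO and 100% = probe without PAD4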
PRMT1 inh = PRMT1 (human) inhibition, primary screen; Q99873; recombinant PRMT1, activity-based probe fluorescence polarization; inhibition, % at 2.79 µM; 370,000 compounds, 1.3% hits;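 active = inhibition above about 21% made by adding two undisclosed values, limit read from the data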
Target sequence (Q99873 whole entry, looked up): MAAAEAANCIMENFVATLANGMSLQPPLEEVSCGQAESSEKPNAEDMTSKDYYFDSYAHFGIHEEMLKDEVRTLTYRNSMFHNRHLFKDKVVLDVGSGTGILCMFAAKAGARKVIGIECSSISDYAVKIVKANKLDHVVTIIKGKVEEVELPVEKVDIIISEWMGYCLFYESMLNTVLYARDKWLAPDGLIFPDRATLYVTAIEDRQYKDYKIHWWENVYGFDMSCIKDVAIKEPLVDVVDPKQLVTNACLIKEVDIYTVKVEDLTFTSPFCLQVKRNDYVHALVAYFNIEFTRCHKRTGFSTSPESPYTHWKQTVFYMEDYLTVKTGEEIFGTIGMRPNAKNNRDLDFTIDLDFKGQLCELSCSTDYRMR
GSTO1 inh = GSTO1 inhibition, counter-screen for RBBP9 inhibitors. P78417. recombinant GSTO1, activity-based probe fluorescence polarization. inhibition, % at 5.96 µM. 300,000 compounds, 1.1% hits. AID 1974;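 active = inhibition above the campaign mean inhibition plus 3 SD, cut at about 35% in these data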;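 also: 0% = GSTO1-1 with DMSO and 100% = wells lacking GSTO1-1 enzyme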
Target sequence (P78417 whole entry, looked up): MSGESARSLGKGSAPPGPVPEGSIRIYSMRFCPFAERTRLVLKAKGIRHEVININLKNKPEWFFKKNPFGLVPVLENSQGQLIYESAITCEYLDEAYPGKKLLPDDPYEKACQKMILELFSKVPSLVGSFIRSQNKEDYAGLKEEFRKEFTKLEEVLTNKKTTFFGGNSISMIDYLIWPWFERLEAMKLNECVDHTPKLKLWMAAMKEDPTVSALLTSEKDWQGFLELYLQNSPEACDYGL
Apaf-1 inh = inhibitors of human Apaf-1 apoptosome; O14727; reconstituted apoptosome caspase-3 activity, DEVD-Rh110 fluorescence; inhibition, % at 20 µM; 330,000 compounds, 0.71% hits; AID 489030; active = inhibition of at least 40% at 20 µM;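 also: plate controls were DMSO wells for no effect and DEVD-CHO caspase inhibitor wells for full effect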
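Material: reconstituted apoptosome with Apaf-1, cytochrome c, caspase-9, procaspase-3, dATP / Buffer or medium: pH 7.5 Hepes buffer with CHAPS, BSA, DTT / Also added: cytochrome c with DEVD-Rh110 / Schedule: compound with Apaf-1, dATP, procaspase-3 30 min, then 50 min reaction, room temperature / Technique: rhodamine 110 fluorescence at Ex 480/Em 540 nm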
TDP2 absorb = blocks human TDP2 phosphodiesterase activity. O95551. recombinant TDP2, T5PNP hydrolysis, p-nitrophenol absorbance 415 nm. inhibition, % at 12.8 µM. 370,000 compounds, 0.34% hits;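 active = inhibition above the mean of all tested compounds plus 3 SD, set per campaign, cut at about 25% in these data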;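 also: 0% = DMSO with enzyme and 100% = buffer with substrate but no TDP2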
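Assay system: Recombinant human TDP2 | Quantity: 120 nM TDP2 per well | Incubation: 2 h at 37 °C | Signal: Epi absorbance | Evaluation: Percent inhibition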
PRMT1 inh conf = confirmation of human PRMT1 inhibitors. shares compounds with PRMT1 inh. recombinant His-PRMT1, activity-based probe fluorescence polarization. inhibition, % at 2.79 µM. 3,300 compounds, 42% hits. AID 687036;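 active = mean inhibition across replicates above the hit cutoff derived for the earlier primary screen, cut at about 22% in these data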
* marks the source's active call; other numbers are inactive results; · = no result given; ! = not confirmed by another sample.

SMILES | PAD4 FP inh | PRMT1 inh | GSTO1 inh | Apaf-1 inh | TDP2 absorb | PRMT1 inh conf
O=C1CC(N2CCC(Cc3ccccc3)CC2)C(=O)N1CCc1ccccc1 (centres undefined) | -3 | 47* | 0 | 10 | -3 | 5
Cc1ccc(NC(=S)NCc2ccc3c(c2)OCO3)cc1C | -3 | 1 | -3 | 6 | -3 | ·
O=C(COC(=O)c1cc(Br)ccc1O)Nc1cc(S(=O)(=O)N2CCCC2)ccc1Cl | · | 45* | · | · | 4 | 22*
CN(CCC#N)C(=O)COC(=O)c1c2c(nc3ccccc13)/C(=C/c1ccco1)CC2 | 2 | 41* | 35 | · | -13 | 29*
COc1cc(OC)c(C2CC(=O)N3CN(C)CSC3=C2C#N)cc1OC (centres undefined) | -1 | 42* | -1 | 14 | 1 | 77*
CCN(CC)CCCN1C(=O)C(=O)/C(=C(/O)c2cc(C)ccc2C)C1c1cccnc1 (centres undefined) | -1 | -1 | -1 | 1 | -3 | ·
CN1/C(=C\C(=O)c2cccs2)Sc2ccccc21 | 0 | 42* | 0 | -14 | -26 | 5
CCOC(=O)CC1(NC(=O)C2CCC(=O)N(Cc3ccccc3OC)C2)CCCCC1 (centres undefined) | · | 0 | · | 9 | -1 | ·
CC1CCN(c2nc(-c3ccco3)c3c(c2C#N)CC(C)(C)OC3)CC1 | -1 | 28* | -3 | 14 | 6 | 24*
O=C(Nc1ccccc1)C(Cl)C(=O)c1ccccc1 (centres undefined) | -1 | 62* | 6 | 5 | 8 | 79*
Cc1c(N2C(=O)/C(=C\C3CC=CCC3)SC2=S)c(=O)n(-c2ccccc2)n1C (centres undefined) | 5 | 43* | -1 | 1 | 3 | 25*
Cc1cc(C)c2[nH]c(=O)c(CN(Cc3cccs3)C(=S)NCc3ccco3)cc2c1 | 2 | 35* | -8 | 18 | -25 | 0
Cc1cc(N2CCOCC2)ccc1/C=C1\SC(=O)N(C(C)C)C1=O | 6 | -4 | 6 | 29 | -9 | ·
CC1=NN(c2ccccc2)C(=O)/C1=C\c1sccc1C | -8 | -2 | 22 | 28 | 19 | ·
COC1=C(OC)C(=O)C(Sc2ccc3ccccc3c2)=CC1=O | · | 95* | · | · | 7 | 94*
Cc1cccc2cc(C(c3nnnn3Cc3ccccc3)N3CCCc4ccccc43)c(=O)[nH]c12 (centres undefined) | -3 | 26* | 10 | 9 | -3 | -3
CCOCCCNC(=S)N1CCN(c2nc(-c3ccc(F)cc3)cs2)CC1 | 4 | -3 | -5 | 12 | -2 | ·
CCN(CC)C(=O)c1cccc(-c2csc(C(NC(C)=O)c3cccc(OC)c3)n2)c1 (centres undefined) | · | -1 | · | · | 1 | ·
c1csc(CNc2ncnc3ccc(-c4ccc5c(c4)OCO5)cc23)n1 | · | 2 | · | · | 2 | ·
O=C(Sc1ccc(Cl)cc1)c1ccccn1 | 2 | 47* | 4 | -8 | 11 | 44*
COc1ccc2c(c1)S/C(=C\C(=O)c1ccncc1)N2C | -4 | 45* | 1 | -1 | 0 | 11
CCn1c2ccccc2c2nnc(SCC(N)=O)nc21 | -1 | -2 | -2 | -4 | -9 | ·
Cc1ccc(-c2ccc(CCC(=O)O)n2-c2cccc(C(=O)O)c2)cc1 | · | 8 | · | 0 | 4 | ·
CCCCNC(=O)C[C@@H]1C[C@]2(C(=O)OCC)CCC3=C2N(CCC3)C1=O | · | -3 | · | · | -4 | ·
O=C(NCC1CCCO1)c1cc2c([nH]c3ccccc32)c(-c2cccc(Cl)c2)n1 (centres undefined) | -3 | · | -38 | 4 | · | ·
SMILES | PAD4 FP inh | PRMT1 inh | GSTO1 inh | Apaf-1 inh | TDP2 absorb | PRMT1 inh conf
COc1cc(OC)c(C2Nc3cccc4cccc(c34)N2)c(OC)c1 | · | 21 | · | 39 | 11 | ·
CC(C)C(=O)Nc1cccc(S(=O)(=O)NC2=NCCC2)c1 | · | 5 | · | · | 10 | ·
O=C(OCC#CCSc1nnc(-c2cccc3ccccc23)o1)C1CC1 | · | 1 | · | · | 2 | ·
O=C(OCc1cn([C@H]2C[C@H](c3ccc(Cl)cc3)N(Cc3cccs3)C[C@@H]2O)nn1)c1ccccc1 | · | -3 | · | · | -3 | ·
CN(C(=O)CSC1=NCCS1)c1ccccc1 | 2 | 4 | -15 | -9 | -8 | ·
N#CCc1c(C#N)c(N)nc(N2CCOCC2)c1C#N | -2 | 38* | 0 | -6 | 9 | -2
Cn1cccc1C=NNC(=O)c1cc(-c2ccc(Cl)cc2)n[nH]1 | · | 25* | · | · | 0 | -7
Cc1cc(=O)[nH]c(SCc2nnnn2-c2ccc(Cl)cc2)n1 | 1 | 37* | 9 | -1 | -3 | 55*
O=C(Nc1cccc(C(F)(F)F)c1)c1cc[n+]([O-])cc1 | 2 | 1 | -2 | 11 | -1 | ·
COc1ccccc1-n1c(SCC(=O)NCc2ccc3c(c2)OCO3)nc2cc([N+](=O)[O-])ccc21 | -3 | 84* | -1 | 5 | 2 | 26*
CC(=O)N1CCN(CC(=O)Nc2ccc([N+](=O)[O-])cc2Br)CC1 | 0 | 3 | 3 | -11 | 8 | ·
Cc1cc(C)nc(SCCc2ccncc2)n1 | 5 | 30* | 3 | 4 | 3 | 11
CC(/C=C/c1ccc(C)o1)=C\C(=O)O | 1 | 30* | 0 | 2 | 0 | 12
S=c1[nH]nc(COc2ccccc2)n1/N=C/c1ccc(Br)s1 | -1 | 26* | -2 | 19 | 5 | 12
Cc1cc(SCNC(=O)c2ccccc2)ncn1 | 7 | 71* | 17 | -20 | -6 | 7
CCCCn1c(N)c(N(CC(C)C)C(=O)c2c(CC)noc2C)c(=O)[nH]c1=O | 2 | -2 | 6 | -6 | 13 | ·
O=c1nc2c(O)cccn2c2c1c(=O)[nH]c1ccccc12 | · | 34* | · | · | -21 | 34*
COC(=O)c1c(C(=O)OC)c2c(-c3ccccc3)cc3cccc1n32 | · | -1 | · | · | -3 | ·
CC(=O)Nc1ccc(S[C@@H](CCN2CC[C@H](O)CCC2=O)c2ccccc2)cc1 | 10 | 36* | · | -4 | 4 | 28*
CCCC(=O)NNC(=O)CCC(=O)Nc1ccccc1Cl | 1 | -7 | 1 | -3 | -9 | ·
O=C(NNc1ccc([N+](=O)[O-])cc1[N+](=O)[O-])C1C2CCCCC21 (centres undefined) | -3 | 1 | -8 | -3 | 5 | ·
COc1ccc(Cc2c(-c3ccc(OC)c(OC)c3)nc3cc(C)c(Br)c(C)n23)c(C)c1 | · | 1 | · | · | 1 | ·
CC1=C(C(=O)O)N2C(=O)C(NC(=O)c3nn(C)cc3[N+](=O)[O-])C2SC1 (centres undefined) | -5 | 33* | 0 | -7 | 7 | 44*
